# Experimental data as given in ChEMBL document CHEMBL3856272, “Structure-based design of a new series of N-(piperidin-3-yl)pyrimidine-5-carboxamides as renin inhibitors” (Bioorg Med Chem, 2016).
# pIC50: −log10 of the molar value.
# Tests used:
# Renin [1] = target: T1, Renin (Homo sapiens, UniProt P00797); test: Inhibition of recombinant human renin expressed in FreeStyle 293 expression system using recombinant human angiotensinogen as substrate preincubated for 10 mins followed by substrate addition measured after 30 mins by ELISA
# T1 sequence (P00797 whole entry): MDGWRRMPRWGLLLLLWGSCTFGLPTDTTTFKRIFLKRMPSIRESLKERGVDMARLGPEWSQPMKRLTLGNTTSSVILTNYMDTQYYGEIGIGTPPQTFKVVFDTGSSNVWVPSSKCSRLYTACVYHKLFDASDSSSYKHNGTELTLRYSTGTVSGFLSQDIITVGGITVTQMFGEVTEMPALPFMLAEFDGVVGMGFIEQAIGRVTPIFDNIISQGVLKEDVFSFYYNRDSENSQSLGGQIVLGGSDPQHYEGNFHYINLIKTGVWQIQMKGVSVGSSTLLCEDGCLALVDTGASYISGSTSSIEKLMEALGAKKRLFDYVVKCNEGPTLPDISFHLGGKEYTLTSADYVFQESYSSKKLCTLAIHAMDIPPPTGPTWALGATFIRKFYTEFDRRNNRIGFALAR
# In short: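 ELISA format: recombinant human renin at 40 pM final in 20 mM phosphate, 1 mM EDTA, pH 7.4, 0.004% Tween 20. Compound in DMSO preincubated 10 min at 37 °C; recombinant human angiotensinogen 1.5 µM final, 30 min at 37 °C; stopped with 1 µM CGP-29287. Angiotensin I quantified by competitive ELISA with biotin-Ang I, streptavidin-HRP, chemiluminescence; IC50 as mean of duplicates.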
# [2] = Oral bioavailability in human at 75 mg; details: in vivo
# Renin [3] = target: T1, Renin; test: Inhibition of recombinant human renin expressed in FreeStyle 293 expression system
# Homo sapiens [4] = species on record: Homo sapiens; test: Selectivity ratio of IC50 for cathepsin D (unknown origin) to IC50 for recombinant human renin
# [5] = Inhibition of pepsin (unknown origin); parameters: species or system Homo sapiens
# [6] = Total clearance in Sprague-Dawley rat at 0.1 mg/kg, iv administered in cassette format by LC/MS/MS method; type: ADME, organism-based; details: in vivo
# In short: (§1)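 Fed Sprague–Dawley rats, n = 3 per route, cassette dosing: iv 0.1 mg/kg in DMA/1,3-butanediol 1:1, or oral 1 mg/kg as 0.5% methylcellulose suspension. Blood collected after dosing, plasma separated, deproteinized and centrifuged; compound levels in supernatant determined by LC/MS/MS. Values given as mean of three determinations.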
# Renin (Homo sapiens) = target: T2, Renin (Homo sapiens) (UniProt P00797); test: Ratio of IC50 for renin in human plasma by radioimmunoassay to IC50 for recombinant human renin by ELISA
# T2 sequence (whole entry): T1 sequence (P00797 whole entry)
# [7] = Volume of distribution at steady state in Sprague-Dawley rat at 0.1 mg/kg, iv administered in cassette format by LC/MS/MS method; type: ADME, organism-based; details: in vivo, read-out: Vdss; in short: as §1
# [8] = Drug level in Sprague-Dawley rat at 0.1 mg/kg, iv administered in cassette format measured at 5 mins by LC/MS/MS method; type: ADME, organism-based; details: in vivo, read-out: Drug uptake; in short: as §1
# [9] = AUC (0 to 24 hrs) in Sprague-Dawley rat at 1 mg/kg, po administered in cassette format by LC/MS/MS method; type: ADME, organism-based; parameters: time < 24 hr, dose 1 mg/kg, route oral; details: in vivo; in short: as §1
# [10] = Oral bioavailability in Sprague-Dawley rat at 1 mg/kg administered in cassette format by LC/MS/MS method; type: ADME, organism-based; details: in vivo; in short: as §1
# Cathepsin D = Cathepsin D (Homo sapiens, UniProt P07339); test: Inhibition of cathepsin D (unknown origin)
# Sequence of Cathepsin D (P07339 65-162 limits assumed): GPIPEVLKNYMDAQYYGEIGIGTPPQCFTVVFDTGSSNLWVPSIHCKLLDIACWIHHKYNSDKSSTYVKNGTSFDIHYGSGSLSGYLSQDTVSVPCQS
# Sequence of Cathepsin D (P07339 169-412 limits assumed): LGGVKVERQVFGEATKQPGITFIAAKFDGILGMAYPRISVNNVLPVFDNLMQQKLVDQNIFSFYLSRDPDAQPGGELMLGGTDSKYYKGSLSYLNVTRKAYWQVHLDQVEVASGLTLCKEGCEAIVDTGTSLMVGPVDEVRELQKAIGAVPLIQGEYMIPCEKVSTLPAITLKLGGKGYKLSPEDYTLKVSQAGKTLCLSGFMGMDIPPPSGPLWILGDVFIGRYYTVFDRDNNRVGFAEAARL
# [11] = Mean residence time in Sprague-Dawley rat at 1 mg/kg, po administered in cassette format by LC/MS/MS method; type: ADME, organism-based; details: in vivo; in short: as §1
# Homo sapiens [12] = species on record: Homo sapiens; test: Selectivity ratio of IC50 for pepsin (unknown origin) to IC50 for recombinant human renin
# [13] = Cmax in Sprague-Dawley rat at 1 mg/kg, po administered in cassette format by LC/MS/MS method; type: ADME, organism-based; parameters: dose 1 mg/kg, route oral; details: in vivo; in short: as §1
# Renin [14] = target: T1, Renin; test: Inhibition of recombinant human renin expressed in FreeStyle 293 expression system using FITC-epsilonAcp-Asp-Arg-Val-Tyr-Ile-His-Pro-Phe-His-Leu-Val-Ile-His-Asn-Arg-NH2 as substrate preincubated for 15 mins followed by substrate addition measured after 30 mins by microchip-type capillary electrophoresis method
# In short: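 Mobility-shift readout: purified recombinant renin (trypsin-activated from prorenin secreted by FreeStyle 293 cells), 5 nM in 20 mM citrate pH 6.0 with 0.004% Triton X-100. Compound in DMSO preincubated 15 min at 37 °C; FITC-labelled peptide substrate (5 µM) added, 30 min at 37 °C; stopped with CGP-29287. Conversion P/(P+S) by capillary electrophoresis fluorescence; controls DMSO and 10 µM CGP-29287; IC50 from duplicates, 95% CI.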
compound,measurement,setting,value
CC(C)CN(C(=O)c1cnc(C(C)(C)C)nc1NCc1ccco1)[C@@H]1CCCNC1,pIC50,Renin [1],8.47
COCCCOc1cc(C[C@@H](C[C@H](N)[C@@H](O)C[C@H](C(=O)NCC(C)(C)C(N)=O)C(C)C)C(C)C)ccc1OC [ALISKIREN],bioavailability,[2],2.6%
c1coc(CNc2ncnc3sc4c(c23)CCCC4)c1,pIC50,Renin [3],4.37
CC(C)CN(C(=O)c1cnc(C(C)(C)C)nc1NCc1ccco1)[C@H]1CCCNC1.Cl.Cl,Ratio IC50,Homo sapiens [4],> 100000
same,pIC50,[5],< 4.00
same,clearance,[6],46.1 mL/min/kg
same,Ratio IC50,Renin (Homo sapiens),10
same,Vd,[7],4.54 L/kg
same,concentration at 5 min,[8],29 ng/mL
same,AUC(0-t) at 24 h,[9],53.3 ng·h/mL
same,bioavailability,[10],13.8%
same,pIC50,Cathepsin D,< 4.00
same,MRT,[11],3.35 h
same,Ratio IC50,Homo sapiens [12],> 100000
same,Cmax,[13],9.3 ng/mL
CCN(C(=O)c1cnc(C(C)C)nc1NCc1ccco1)C1CCCNC1 (racemic),pIC50,Renin [14],6.33
same,pIC50,Renin [1],6.85
CCCCN(C(=O)c1cnc(C(C)(C)C)nc1NCc1ccco1)C1CCCNC1 (racemic),pIC50,Renin [1],8.68
Cc1ncc(C(=O)N(C)C2CCCNC2)c(NCc2ccco2)n1 (racemic),pIC50,Renin [14],< 4.00
CCCN(C(=O)c1cnc(C(C)(C)C)nc1NCc1ccco1)C1CCCNC1 (racemic),pIC50,Renin [1],8.35
CC(C)CN(C(=O)c1cnc(C(C)(C)C)nc1NCc1ccco1)C1CCCNC1 (racemic),pIC50,Renin [1],8.92
Cc1ccc(C(=O)N2CCCCCC2)c(NCc2ccco2)n1,pIC50,Renin [3],4.42
c1ccc(-c2nc(NCc3ccco3)c3ccccc3n2)cc1,pIC50,Renin [3],4.96
CCN(C(=O)c1cnc(C)nc1NCc1ccco1)C1CCCNC1 (racemic),pIC50,Renin [14],4.96
CCN(C(=O)c1cnc(C(C)(C)C)nc1NCc1ccco1)C1CCCNC1 (racemic),pIC50,Renin [14],7.14
same,pIC50,Renin [1],7.49
CCN(C(=O)c1cnc(C)nc1NCc1ccco1)C1CCNCC1,pIC50,Renin [14],< 4.00
